Measured values taken from ChEMBL document CHEMBL1137444, “Thiazole-diamides as potent gamma-secretase inhibitors” (Bioorg Med Chem Lett, 2007).

What was measured:
Gamma-secretase [1] = experiment: Inhibition of gamma secretase C100Flag cleavaging activity in HeLa cell membranes assessed as M-amyloid beta-40 production by cell free assay; parameters: species or system Homo sapiens
In short: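 IC50 taken as the geometric mean of at least two experiments, each run with six data points.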

Gamma-secretase [2] = experiment: Inhibition of gamma secretase activity in human H4 cells transfected with APP695 mutant assessed as beta amyloid(1-40) production by whole cell assay; format: cell-based
In short: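 Cells were plated at about 30,000 per well and left to attach for about 6 h at 37 °C. They were then washed to clear secreted Aβ and given fresh medium containing compound for overnight incubation at 37 °C. Secreted Aβ in the harvested medium was measured by immunoassay. IC50 is the geometric mean of at least two experiments, six data points each.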

SMILES | IC50 (Gamma-secretase [1]) [nM] | IC50 (Gamma-secretase [2]) [nM]
CCC[C@H](NC(=O)[C@@H](O)C(C)C)C(=O)Nc1ncc([C@H](C)CCCC(C)(C)OC)s1 | 9 | 7.49
CCC[C@H](NC(=O)[C@@H](O)C(C)(C)C)C(=O)Nc1ncc(C(C)CCCC(C)(C)O)s1 (stereo partly specified) | 7.4 | 0.22
CCC[C@H](NC(=O)[C@@H](O)C(C)C)C(=O)Nc1ncc(C(C)CCCC(C)(C)OC)s1 (stereo partly specified) | 5.9 | 0.3
COC(C)(C)CCCC(C)c1cnc(NC(=O)[C@H](C)NC(=O)CCc2cc(F)cc(F)c2)s1 (stereo partly specified) | 30 | 0.22
CCC[C@H](NC(=O)[C@@H](O)C(C)(C)C)C(=O)Nc1ncc(C(C)CCCC(C)(C)OC)s1 (stereo partly specified) | 13 | 0.43
CCC[C@H](NC(=O)[C@@H](O)C(C)(C)C)C(=O)Nc1ncc([C@@H](C)CCCC(C)(C)OC)s1 | 10 | 0.11
CCC[C@H](NC(=O)[C@@H](O)C(C)(C)C)C(=O)Nc1ncc([C@H](C)CCCC(C)(C)OC)s1 | 9.9 | 1.14
CCC[C@H](NC(=O)Cc1cc(F)cc(F)c1)C(=O)Nc1ncc(C(CC)CC)s1 | 26.3 | 2.2
CCC[C@H](NC(=O)Cc1cc(F)cc(F)c1)C(=O)Nc1ncc(C(O)(CC)CC)s1 | 1 | 1.2
CCC[C@H](NC(=O)[C@@H](O)c1ccccc1)C(=O)Nc1ncc(C(O)(CC)CC)s1 | 2.8 | 2.2
CCC[C@H](NC(=O)[C@@H](O)C(C)C)C(=O)Nc1ncc([C@@H](C)CCCC(C)(C)OC)s1 | 9 | 0.3
CCC[C@H](NC(=O)CCc1cc(F)cc(F)c1)C(=O)Nc1ncc(C(C)CCCC(C)(C)OC)s1 (stereo partly specified) | 10 | 0.14
CCC[C@H](NC(=O)Cc1cc(F)cc(F)c1)C(=O)Nc1ncc(C(C)CC(C)(C)C)s1 (stereo partly specified) | 64.8 | 1.6
CC[C@H](NC(=O)CCc1cc(F)cc(F)c1)C(=O)Nc1ncc([C@@H](C)CCCC(C)(C)OC)s1 | 30 | 0.1
CCC[C@H](NC(=O)[C@@H](O)c1cc(F)cc(F)c1)C(=O)Nc1ncc(C(CC)CC)s1 | 6.2 | 0.3
CCC[C@H](NC(=O)Cc1cc(F)cc(F)c1)C(=O)Nc1nc(C)c(CC)s1 | 30 | 12.9
CCC[C@H](NC(=O)Cc1cc(F)cc(F)c1)C(=O)Nc1nc(C)c(C(C)=O)s1 | 20 | 27.7
CC[C@H](NC(=O)CCc1cc(F)cc(F)c1)C(=O)Nc1ncc(C(C)CCCC(C)(C)OC)s1 (stereo partly specified) | 13.6 | 0.08
CCC[C@H](NC(=O)C(=O)C(C)(C)C)C(=O)Nc1ncc(C(C)C)s1 | 116 | 16.8
CCC[C@H](NC(=O)Cc1cc(F)cc(F)c1)C(=O)Nc1nc(C)c(C(C)NCC(F)(F)F)s1 (stereo partly specified) | 10 | 4.5
CCCNC(C)c1cnc(NC(=O)[C@H](CCC)NC(=O)Cc2cc(F)cc(F)c2)s1 (stereo partly specified) | 15.9 | 10.1
CCC[C@H](NC(=O)Cc1cc(F)cc(F)c1)C(=O)Nc1ncc(C(C)NC(C)C)s1 (stereo partly specified) | 42.4 | 29.8
CCC[C@H](NC(=O)Cc1cc(F)cc(F)c1)C(=O)Nc1ncc(C(C)NCC(C)C)s1 (stereo partly specified) | 4.2 | 4.2
CCC[C@H](NC(=O)Cc1cc(F)cc(F)c1)C(=O)Nc1nc(C)c(C(C)NCCC(C)(C)C)s1 (stereo partly specified) | 5.9 | 2
CCC[C@H](NC(=O)Cc1cc(F)cc(F)c1)C(=O)Nc1nc(C)c(C(C)N(C)C)s1 (stereo partly specified) | 28.3 | 39.7
CCC[C@H](NC(=O)Cc1cc(F)cc(F)c1)C(=O)Nc1ncc(C(C)NCc2ccccc2)s1 (stereo partly specified) | 3 | 1.4
CCC[C@H](NC(=O)Cc1cc(F)cc(F)c1)C(=O)Nc1nc(C)c(C(C)NCCC(C)C)s1 (stereo partly specified) | 5 | 2

SMILES | IC50 (Gamma-secretase [1]) [nM] | IC50 (Gamma-secretase [2]) [nM]
CCC[C@H](NC(=O)Cc1cc(F)cc(F)c1)C(=O)Nc1ncc(C(C)NCCC(C)(C)C)s1 (stereo partly specified) | 2.7 | 1.2
CCC[C@H](NC(=O)Cc1cc(F)cc(F)c1)C(=O)Nc1ncc(CN2CCOCC2)s1 | 30 | 12.7
CCC[C@H](NC(=O)Cc1cc(F)cc(F)c1)C(=O)Nc1ncc(C(C)N2CCOCC2)s1 (stereo partly specified) | 3.8 | 2.4
CCC[C@H](NC(=O)Cc1cc(F)cc(F)c1)C(=O)Nc1ncc(CN)s1 | 200 | 93
CCC[C@H](NC(=O)Cc1cc(F)cc(F)c1)C(=O)Nc1nc(C)c(C(C)NC)s1 (stereo partly specified) | 51.8 | 50.5
CCC[C@H](NC(=O)Cc1cc(F)cc(F)c1)C(=O)Nc1nc(C)c(C(C)NCC)s1 (stereo partly specified) | 155 | 42
CCCCNC(C)c1sc(NC(=O)[C@H](CCC)NC(=O)Cc2cc(F)cc(F)c2)nc1C (stereo partly specified) | 7.1 | 3.7
CC[C@H](NC(=O)CCc1cc(F)cc(F)c1)C(=O)Nc1ncc([C@H](C)CCCC(C)(C)OC)s1 | 727 | 81.5
CCCCN(CC)Cc1cnc(NC(=O)[C@H](CCC)NC(=O)Cc2cc(F)cc(F)c2)s1 | 30 | 12.7
CCC[C@H](NC(=O)Cc1cc(F)cc(F)c1)C(=O)Nc1ncc(C(C)N2CCCC2)s1 (stereo partly specified) | 10 | 10.6
CCC[C@H](NC(=O)[C@H](O)c1ccccc1)C(=O)Nc1ncc(C(O)(CC)CC)s1 | 141 | 183
CCC[C@H](NC(=O)Cc1cc(F)cc(F)c1)C(=O)Nc1nc(C)c(C)s1 | 141 | 94.1
CCC[C@H](NC(=O)Cc1cc(F)cc(F)c1)C(=O)Nc1nc(C)c(C(C)N2CCN(C)CC2)s1 (stereo partly specified) | 28.3 | 26.1
CCC[C@H](NC(=O)Cc1cc(F)cc(F)c1)C(=O)Nc1ncc(C(C)NCC(C)(C)C)s1 (stereo partly specified) | 134 | 231
CCCCNC(C)c1cnc(NC(=O)[C@H](CCC)NC(=O)Cc2cc(F)cc(F)c2)s1 (stereo partly specified) | 6 | 2
CCC[C@H](NC(=O)Cc1cc(F)cc(F)c1)C(=O)Nc1ncc(C(C)C)s1 | 30 | 5.1
CCCC(CCC)c1cnc(NC(=O)[C@H](CCC)NC(=O)Cc2cc(F)cc(F)c2)s1 | < 34.6 | 0.8
CCC[C@H](NC(=O)Cc1cc(F)cc(F)c1)C(=O)Nc1ncc(C(C)N[C@H](C(=O)OC)C(C)C)s1 (stereo partly specified) | 4 | 0.7
CCC[C@H](NC(=O)[C@@H](O)C(C)(C)C)C(=O)Nc1ncc(C(C)C)s1 | 45.1 | 20.1
CCC[C@H](NC(=O)[C@@H](O)C(C)(C)C)C(=O)Nc1ncc(C(C)(C)O)s1 | 94.9 | 37.3
CCC[C@H](NC(=O)Cc1cc(F)cc(F)c1)C(=O)Nc1ncc(C(C)NCCC(C)C)s1 (stereo partly specified) | 2.6 | 1.2
CCC[C@H](NC(=O)CCc1cc(F)cc(F)c1)C(=O)Nc1ncc(C(C)CCCC(C)(C)O)s1 (stereo partly specified) | 6 | 0.05
CCC[C@H](NC(=O)Cc1cc(F)cc(F)c1)C(=O)Nc1ncc(CNCC)s1 | 63.2 | 104
CCC[C@H](NC(=O)Cc1cc(F)cc(F)c1)C(=O)Nc1nc(C)c(C(C)NCC(C)C)s1 (stereo in doubt; 34) | 10 | 4.8
CCC[C@H](NC(=O)Cc1cc(F)cc(F)c1)C(=O)Nc1nc(C)c(C(C)NCC(C)C)s1 (stereo in doubt; 34a) | 3.1 | 2.5
CCC[C@H](NC(=O)Cc1cc(F)cc(F)c1)C(=O)Nc1nc(C)c(C(C)NCC(C)C)s1 (stereo in doubt; 34b) | 33 | 31.6
